Blank lines part the entries; values can stand above or below the compound they belong to.
How the values were obtained:
[1] = Relative Lipophilicity measured by reversed-phase high performance thin-layer chromatography (RP-HPTLC); type: physicochemical
Summary of the method: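 Reversed-phase TLC; plates dried 105 °C, 1 h; mobile phase acetone/water 2:1 (v/v); 1 µL of 3 mg/mL CHCl3 solution spotted; five runs with varied placement; mean Rf converted via Rm = log[(1/Rf) - 1].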

[2] = Therapeutic index is the ratio between TD50 and ED50 (from the clonic phase of the audiogenic seizures); conditions: read-out: TI
Summary of the method: (§1)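 Therapeutic index = TD50 (rotarod, ip) divided by ED50 for clonic phase of audiogenic seizures in DBA/2 mice; both by Litchfield-Wilcoxon, at least 32 animals each.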

[3] = Evaluated for anticonvulsant property in Swiss mice against PTZ induced seizures; value ranges from 51.8-113; type: functional; conditions: Mus musculus
Summary of the method: (§2)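 Male Swiss mice given drug ip (50% DMSO/50% saline) 45 min before sc PTZ at CD97 (85 mg/kg); watched 30 min; protection = no clonic spasm lasting at least 5 s; ED50 by Litchfield-Wilcoxon.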

[4] = Evaluated for anticonvulsant property in DBA/2 mice against Locomotion assessed by Rotarod test (ip administration); value ranges from 73.8-206; type: functional, Mus musculus
Summary of the method: (§3)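 Rotarod (3-cm diameter, 8 rpm): trained mice in groups of 10 tested 30 min after ip dosing; failure to stay on for 2 min = impairment. TD50 by Litchfield-Wilcoxon, at least 32 animals per value.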

[5] = Evaluated for anticonvulsant property in DBA/2 mice against Audiogenic seizures during tonic phase (ip administration); value ranges from 15.4-49.4; conditions: Mus musculus
[6] = Evaluated for anticonvulsant property in DBA/2 mice against Audiogenic seizures during clonic phase (ip administration); value ranges from 32.5-61.2; conditions: Mus musculus
[7] = Evaluated for anticonvulsant property in Swiss mice against MES induced seizures; ranges from [45.6-80.3]; type: functional; conditions: Mus musculus
[8] = Evaluated for anticonvulsant property in DBA/2 mice against Audiogenic seizures during clonic phase (ip administration); value ranges from 46.0-132; type: functional; conditions: Mus musculus
Summary of the method: (§4)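 DBA/2 mice, genetically sound-susceptible (8-12 g, 22-25 days old, either sex), groups of 10; drug ip in 50% DMSO/50% saline (0.1 mL/10 g), auditory stimulation 30 min later; latency and incidence of clonic and tonic phases scored; ED50 via Litchfield-Wilcoxon, at least 32 animals per value.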

[9] = Evaluated for anticonvulsant property in DBA/2 mice against Locomotion assessed by Rotarod test (ip administration); type: functional, Mus musculus; summary of the method: as §3
[10] = Evaluated for anticonvulsant property in DBA/2 mice against Audiogenic seizures during tonic phase (ip administration); value ranges from 41.5-78.8; type: functional; conditions: Mus musculus; summary of the method: as §4
[11] = Evaluated for anticonvulsant property in DBA/2 mice against Locomotion assessed by Rotarod test (ip administration); value ranges from 34-77.8; type: functional, Mus musculus; summary of the method: as §3
[12] = test system: Mus musculus; test: Anticonvulsant activity was determined when tested at 15 min from intraperitoneal administration; type: functional; conditions: ip, 0.25 h
[13] = Therapeutic index is the ratio between TD50 and ED50 (from the clonic phase of the audiogenic seizures); ND means not detectable; summary of the method: as §1
[14] = Evaluated for anticonvulsant property in DBA/2 mice against Audiogenic seizures during tonic phase (ip administration); ranges from [32.5-57.4]; type: functional; conditions: Mus musculus; summary of the method: as §4
[15] = Evaluated for anticonvulsant property in DBA/2 mice against Audiogenic seizures during clonic phase (ip administration); ranges from [39.2-81.1]; type: functional; conditions: Mus musculus; summary of the method: as §4
[16] = Evaluated for anticonvulsant property in Swiss mice against PTZ induced seizures; value ranges from 45.6-80.3; type: functional; conditions: Mus musculus; summary of the method: as §2
[17] = Evaluated for anticonvulsant property in DBA/2 mice against audiogenic Seizures after pretreatment with Aniracetam during clonic phase; value ranges from 28.3-91.5; type: functional; conditions: Mus musculus
[18] = Evaluated for anticonvulsant property in Swiss mice against MES induced seizures; value ranges from 33.5-56.0; type: functional; conditions: Mus musculus
[19] = Evaluated for anticonvulsant property in DBA/2 mice against audiogenic Seizures after pretreatment with Aniracetam during tonic phase, *p<0.01; value ranges from 23.5-62.7; type: functional; conditions: Mus musculus
[20] = Evaluated for anticonvulsant property in DBA/2 mice against Locomotion assessed by Rotarod test (ip administration); value ranges from 65.1-126; type: functional, Mus musculus; summary of the method: as §3
[21] = Evaluated for anticonvulsant property in DBA/2 mice against Audiogenic seizures during tonic phase (ip administration); value ranges from 14.3-31.9; type: functional; conditions: Mus musculus; summary of the method: as §4
[22] = Evaluated for anticonvulsant property in DBA/2 mice against AMPA induced seizures during clonic phase; value ranges from 27.5-64.3; type: functional; conditions: Mus musculus
[23] = Evaluated for anticonvulsant property in DBA/2 mice against Audiogenic seizures during clonic phase (ip administration); value ranges from 16.3-[…]; type: functional; conditions: Mus musculus; summary of the method: as §4
[24] = Evaluated for anticonvulsant property in DBA/2 mice against AMPA induced seizures during tonic phase; value ranges from 20.6-50.3; type: functional; conditions: Mus musculus
[25] = Evaluated for anticonvulsant property in DBA/2 mice against Audiogenic seizures during clonic phase (ip administration); value ranges from 26.0-44.2; type: functional; conditions: Mus musculus; summary of the method: as §4
[26] = Evaluated for anticonvulsant property in DBA/2 mice against Locomotion assessed by Rotarod test (ip administration); value ranges from 87.3-231; type: functional, Mus musculus; summary of the method: as §3
[27] = Evaluated for anticonvulsant property in Swiss mice against PTZ induced seizures; value ranges from 72.2 - 114; type: functional; conditions: Mus musculus; summary of the method: as §2
[28] = Evaluated for anticonvulsant property in Swiss mice against MES induced seizures; value ranges from 62.4 - 92.1; type: functional; conditions: Mus musculus
[29] = Evaluated for anticonvulsant property in DBA/2 mice against Audiogenic seizures during clonic phase (ip administration); value ranges from 60.3-91.0; type: functional; conditions: Mus musculus; summary of the method: as §4
[30] = Evaluated for anticonvulsant property in DBA/2 mice against Audiogenic seizures during tonic phase (ip administration); value ranges from 41.3-82.3; type: functional; conditions: Mus musculus; summary of the method: as §4
[31] = Evaluated for anticonvulsant property in DBA/2 mice against Audiogenic seizures during tonic phase (ip administration); value ranges from 8.04-21.3; type: functional; conditions: Mus musculus; summary of the method: as §4
[32] = Evaluated for anticonvulsant property in DBA/2 mice against Locomotion assessed by Rotarod test (ip administration); value ranges from 59.4-99.3; type: functional, Mus musculus; summary of the method: as §3
[33] = Evaluated for anticonvulsant property in Swiss mice against MES induced seizures; value ranges from 26.8-45.8; type: functional; conditions: Mus musculus
[34] = Evaluated for anticonvulsant property in Swiss mice against PTZ induced seizures; value ranges from 43.8-79.1; type: functional; conditions: Mus musculus; summary of the method: as §2
[35] = Evaluated for anticonvulsant property in DBA/2 mice against Audiogenic seizures during clonic phase (ip administration); value ranges from 10.5-38.2; type: functional; conditions: Mus musculus; summary of the method: as §4
[36] = Evaluated for anticonvulsant property in Swiss mice against PTZ induced seizures; value ranges from 41.5-78.8; type: functional; conditions: Mus musculus; summary of the method: as §2
[37] = Evaluated for anticonvulsant property in DBA/2 mice against Locomotion assessed by Rotarod test (ip administration); value ranges from 46.2-99.8; type: functional, Mus musculus; summary of the method: as §3
[38] = Evaluated for anticonvulsant property in DBA/2 mice against AMPA induced seizures during clonic phase; value ranges from 13.8-37.2; type: functional; conditions: Mus musculus
[39] = Evaluated for anticonvulsant property in DBA/2 mice against Audiogenic seizures during tonic phase (ip administration); value ranges from 8.67-11.93; type: functional; conditions: Mus musculus; summary of the method: as §4
[40] = Evaluated for anticonvulsant property in DBA/2 mice against audiogenic Seizures after pretreatment with Aniracetam during tonic phase, *p<0.01; value ranges from 12.7-45.5; type: functional; conditions: Mus musculus
[41] = Evaluated for anticonvulsant property in DBA/2 mice against audiogenic Seizures after pretreatment with Aniracetam during clonic phase, *p<0.01; value ranges from 20.5-71.9; type: functional; conditions: Mus musculus
[42] = Evaluated for anticonvulsant property in DBA/2 mice against AMPA induced seizures during tonic phase; value ranges from 11.4-28.7; type: functional; conditions: Mus musculus
[43] = Evaluated for anticonvulsant property in Swiss mice against MES induced seizures; ranges from [18.6-51.0]; type: functional; conditions: Mus musculus
[44] = Evaluated for anticonvulsant property in DBA/2 mice against Audiogenic seizures during clonic phase (ip administration); value ranges from 11.8-22.0; type: functional; conditions: Mus musculus; summary of the method: as §4

SMILES: COc1cc2c(cc1OC)C(c1ccccc1)=Nn1c(O)nnc1C2
Rm [1]: -0.508
selectivity ratio [2]: 2.8
ED50 [3]: 76.5 µmol/kg
TD50 [4]: 123 µM/kg
ED50 [5]: 27.5 µmol/kg
ED50 [6]: 44.6 µmol/kg
ED50 [7]: 60.5 µmol/kg

SMILES: CC1=NN=C(c2ccc(N)cc2)c2cc3c(cc2C1)OCO3 [GYKI-52466]
Rm [1]: -0.368

SMILES: COc1cc2c(cc1OC)C(c1cccc([N+](=O)[O-])c1)=Nn1c(O)nnc1C2
Rm [1]: -0.402
TD50 [9]: >150 µM/kg
ED50 [14]: 43.2 µmol/kg
ED50 [15]: 56.4 µmol/kg

SMILES: COc1cc2c(cc1OC)C(c1ccc(F)cc1)=Nn1c(O)nnc1C2
Rm [1]: -0.402
ED50 [16]: 60.5 µmol/kg
ED50 [17]: 50.9 µmol/kg
ED50 [18]: 43.4 µmol/kg
ED50 [19]: 38.4 µmol/kg
selectivity ratio [2]: 2.8
TD50 [20]: 90.6 µM/kg
ED50 [21]: 21.8 µmol/kg
ED50 [22]: 42.1 µmol/kg
ED50 [23]: 32.1 µmol/kg
ED50 [24]: 32.2 µmol/kg

SMILES: COc1cc2c(cc1OC)C(c1ccc([N+](=O)[O-])cc1)=Nn1c(O)nnc1C2
Rm [1]: -0.368
TD50 [9]: >150 µM/kg
ED50 [27]: 90.7 µmol/kg
ED50 [28]: 75.8 µmol/kg
ED50 [29]: 74.1 µmol/kg
ED50 [30]: 58.3 µmol/kg

SMILES: COc1cc2c(cc1OC)C(c1cccc(N)c1)=Nn1c(O)nnc1C2
Rm [1]: -0.74
ED50 [31]: 13.1 µmol/kg
TD50 [32]: 76.8 µM/kg
selectivity ratio [2]: 3.8
ED50 [33]: 35.1 µmol/kg
ED50 [34]: 58.9 µmol/kg
ED50 [35]: 20.1 µmol/kg

SMILES: COc1cc2c(cc1OC)C(c1ccc(N)cc1)=Nn1c(O)nnc1C2
ED50 [36]: 57.2 µmol/kg
Rm [1]: -0.837
TD50 [37]: 65.8 µM/kg
ED50 [12]: 27.8 µmol/kg
ED50 [38]: 22.1 µmol/kg
selectivity ratio [2]: 4
ED50 [39]: 10.2 µmol/kg
ED50 [40]: 24.1 µmol/kg
ED50 [41]: 38.4 µmol/kg
ED50 [42]: 18.1 µmol/kg
ED50 [43]: 30.8 µmol/kg
ED50 [44]: 16.1 µmol/kg

Further lines, with some results ahead:

Rm [1]: -0.28
SMILES: COc1cc2c(cc1OC)C(c1ccc(F)cc1)=NNC(=O)C2
ED50 [8]: 78 µmol/kg
TD50 [9]: >150 µM/kg
ED50 [10]: 57.2 µmol/kg

Rm [1]: -0.619
SMILES: COc1cc2c(cc1OC)C(c1cccc(N)c1)=NNC(=O)C2
TD50 [11]: 51.5 µM/kg

Rm [1]: -0.647
SMILES: COc1cc2c(cc1OC)C(c1ccc(N)cc1)=NNC(=O)C2
ED50 [12]: > 50 µmol/kg
TD50 [9]: 56.8 µM/kg

Rm [1]: -0.181
SMILES: COc1cc2c(cc1OC)C(c1cccc([N+](=O)[O-])c1)=NNC(=O)C2
TD50 [9]: >150 µM/kg
TI [13]: Not detectable

Rm [1]: -0.145
SMILES: COc1cc2c(cc1OC)C(c1ccc([N+](=O)[O-])cc1)=NNC(=O)C2
TD50 [9]: >150 µM/kg
TI [13]: Not detectable

Rm [1]: -0.28
SMILES: COc1cc2c(cc1OC)C(c1ccccc1)=NNC(=O)C2
ED50 [25]: 33.9 µmol/kg
TD50 [26]: 142 µM/kg
